Results: ChEMBL document CHEMBL3351561, “Discovery of 9-(1-anilinoethyl)-2-morpholino-4-oxo-pyrido[1,2-a]pyrimidine-7-carboxamides as PI3Kβ/δ inhibitors for the treatment of PTEN-deficient tumours” (Bioorg Med Chem Lett, 2014)
Values after ≈ are worked out from the molar mass of the structure shown.

What was measured:
[1] = Ratio of total plasma concentration in PTEN-null human PC3 cells xenografted in SCID mouse at 100 mg/kg, po single dose at 0.5 hrs to IC50 for PI3Kbeta in human […] cells; set-up: species or system PC-3
Method in brief: (§1)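 SCID mice bearing PTEN-null PC3 prostate tumour xenografts got a single oral dose given as a suspension. Total plasma concentration was measured at the sampled time points (0.5, 4 or 8 h). The value is the […] cover over the PI3Kβ cellular IC50, which comes from inhibition of Ser473 Akt phosphorylation in PTEN-null MDA-MB-468 breast adenocarcinoma cells.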

[2] = Apparent permeability from apical (pH 6.5) to […] of human Caco2 cells; format: ADME, cell-based; settings: Caco-2, pH 6.5
[3] = Total plasma concentration in SCID mouse xenografted with PTEN-null human PC3 cells at 100 mg/kg, po measured after 30 mins; format: ADME, organism-based, PC-3; set-up: dose 100 mg/kg, route oral
Method in brief: (§2)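 Total plasma concentration was measured in SCID mice carrying PC3 xenografts after a single oral dose given as a suspension (50, 100 or 200 mg/kg). Samples were taken at 0.5 to 8 h.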

Mus musculus [4] = assay: Inhibition of Akt phosphorylation in SCID mouse xenografted with PTEN-null human PC3 cells at 100 mg/kg, po measured after 4 hrs; format: functional; settings: PC-3, 4 h
Method in brief: (§3)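 SCID mice carrying PTEN-null PC3 prostate xenografts received a single oral dose as a suspension (50, 100 or 200 mg/kg).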

[5] = target: Phosphatidylinositol 4,5-bisphosphate 3-kinase catalytic subunit gamma isoform (Homo sapiens, UniProt P48736); assay: Inhibition of human recombinant PI3Kgamma assessed as depletion of ATP substrate by Ultra Glo luciferase assay
Sequence of Phosphatidylinositol 4,5-bisphosphate 3-kinase catalytic subunit gamma isoform (P48736 whole entry, canonical isoform): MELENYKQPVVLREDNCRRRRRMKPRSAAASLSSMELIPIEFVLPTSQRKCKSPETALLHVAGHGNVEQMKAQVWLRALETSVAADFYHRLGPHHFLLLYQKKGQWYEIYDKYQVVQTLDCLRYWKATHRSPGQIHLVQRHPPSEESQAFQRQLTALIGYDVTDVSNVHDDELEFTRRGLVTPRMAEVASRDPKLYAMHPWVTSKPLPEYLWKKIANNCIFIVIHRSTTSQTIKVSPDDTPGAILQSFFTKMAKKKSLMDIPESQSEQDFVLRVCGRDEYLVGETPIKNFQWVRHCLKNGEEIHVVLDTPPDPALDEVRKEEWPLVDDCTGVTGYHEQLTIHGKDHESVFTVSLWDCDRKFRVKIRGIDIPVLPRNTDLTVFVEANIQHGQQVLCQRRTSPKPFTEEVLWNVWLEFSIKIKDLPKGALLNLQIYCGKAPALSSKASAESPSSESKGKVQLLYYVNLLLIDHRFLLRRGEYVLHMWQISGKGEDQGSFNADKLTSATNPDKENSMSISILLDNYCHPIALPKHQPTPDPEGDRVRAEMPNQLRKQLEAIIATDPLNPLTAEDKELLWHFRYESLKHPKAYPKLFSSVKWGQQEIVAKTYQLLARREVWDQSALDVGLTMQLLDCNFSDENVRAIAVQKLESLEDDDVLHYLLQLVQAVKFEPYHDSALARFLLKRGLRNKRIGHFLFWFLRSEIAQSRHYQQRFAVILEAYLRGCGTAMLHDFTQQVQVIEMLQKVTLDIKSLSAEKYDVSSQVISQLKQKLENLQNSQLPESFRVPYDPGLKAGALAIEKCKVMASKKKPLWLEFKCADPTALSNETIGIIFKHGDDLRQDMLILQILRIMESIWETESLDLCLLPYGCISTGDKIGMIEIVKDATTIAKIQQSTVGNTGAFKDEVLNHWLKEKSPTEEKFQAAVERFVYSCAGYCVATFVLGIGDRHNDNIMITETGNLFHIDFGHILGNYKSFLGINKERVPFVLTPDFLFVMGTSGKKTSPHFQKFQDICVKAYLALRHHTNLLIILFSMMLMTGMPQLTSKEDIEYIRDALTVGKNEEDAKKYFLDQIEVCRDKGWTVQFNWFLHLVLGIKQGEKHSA
Method in brief: (§4)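 Enzyme IC50s are reported as the geometric mean of 3 or more values.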

Homo sapiens = organism: Homo sapiens; assay: Ratio of IC50 for PI3Kalpha human BT474 cells to IC50 PI3Kbeta in human […] cells
[6] = target: T1, Phosphatidylinositol 4,5-bisphosphate 3-kinase catalytic subunit alpha isoform (Homo sapiens, UniProt P42336); assay: Inhibition of PI3Kalpha in human BT474 cells assessed as inhibition of […] Akt phosphorylation after 2 hrs by fluorescence assay; format: cell-based, BT-474
T1 sequence (P42336 whole entry, canonical isoform): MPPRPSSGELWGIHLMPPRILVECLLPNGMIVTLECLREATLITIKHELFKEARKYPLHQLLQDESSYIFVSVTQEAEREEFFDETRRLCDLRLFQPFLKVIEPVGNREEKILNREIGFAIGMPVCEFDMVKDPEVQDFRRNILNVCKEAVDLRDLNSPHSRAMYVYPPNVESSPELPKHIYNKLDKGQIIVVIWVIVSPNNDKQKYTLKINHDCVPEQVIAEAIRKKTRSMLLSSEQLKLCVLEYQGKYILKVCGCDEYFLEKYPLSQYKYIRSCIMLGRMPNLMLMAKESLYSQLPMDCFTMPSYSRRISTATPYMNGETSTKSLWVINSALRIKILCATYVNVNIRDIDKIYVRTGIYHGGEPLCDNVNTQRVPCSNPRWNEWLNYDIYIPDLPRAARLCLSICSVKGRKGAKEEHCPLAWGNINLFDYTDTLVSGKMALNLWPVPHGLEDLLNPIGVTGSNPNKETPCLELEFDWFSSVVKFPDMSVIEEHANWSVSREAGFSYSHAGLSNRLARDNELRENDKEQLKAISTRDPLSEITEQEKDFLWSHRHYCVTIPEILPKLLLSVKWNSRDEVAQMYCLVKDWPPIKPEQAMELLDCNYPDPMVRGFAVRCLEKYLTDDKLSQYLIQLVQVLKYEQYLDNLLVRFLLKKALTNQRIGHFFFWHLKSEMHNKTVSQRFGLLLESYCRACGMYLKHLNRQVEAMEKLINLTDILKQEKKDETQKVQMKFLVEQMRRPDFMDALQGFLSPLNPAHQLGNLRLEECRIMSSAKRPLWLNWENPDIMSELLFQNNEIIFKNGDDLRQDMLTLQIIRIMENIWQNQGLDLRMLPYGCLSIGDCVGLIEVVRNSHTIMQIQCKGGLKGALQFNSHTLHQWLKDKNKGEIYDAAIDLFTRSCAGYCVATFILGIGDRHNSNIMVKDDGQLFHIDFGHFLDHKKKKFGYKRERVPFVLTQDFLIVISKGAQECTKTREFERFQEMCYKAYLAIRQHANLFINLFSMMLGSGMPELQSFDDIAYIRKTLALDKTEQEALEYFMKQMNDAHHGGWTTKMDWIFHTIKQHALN
Method in brief: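 BT474 cells were seeded in DMEM with 10% FCS and 1% glutamine and left to adhere overnight, then treated with compound in DMSO for 2 h at 37 °C and 5% CO2. Cells were lysed with a phosphatase/protease-inhibitor buffer. Lysate was captured on anti-total-Akt plates, probed with anti-phospho-Akt Thr308 and an HRP secondary, and read by fluorescence (ex 325/em 420 nm). Values are the geometric mean of ≥2 determinations.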

[7] = Ratio of total plasma concentration in PTEN-null human PC3 cells xenografted in SCID mouse at 100 mg/kg, po single dose at 4 hrs to IC50 for PI3Kbeta in human MAD-MB-468 cells; set-up: species or system PC-3
[8] = Fraction unbound in mouse plasma; format: ADME, cell-free
Method in brief: (§5)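 Protein binding was measured in nude mouse plasma and in human plasma and is expressed as fraction unbound (%).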

Mus musculus [9] = assay: Inhibition of Akt phosphorylation in SCID mouse xenografted with PTEN-null human PC3 cells at 100 mg/kg, po measured after 30 mins; format: functional; settings: PC-3, 0.5 h; method in brief: as §3
[10] = target: T2, Phosphatidylinositol 4,5-bisphosphate 3-kinase catalytic subunit delta isoform (Homo sapiens, UniProt O00329); assay: Inhibition of human recombinant PI3Kdelta assessed as depletion of ATP substrate by Ultra Glo luciferase assay; method in brief: as §4
T2 sequence (O00329 whole entry): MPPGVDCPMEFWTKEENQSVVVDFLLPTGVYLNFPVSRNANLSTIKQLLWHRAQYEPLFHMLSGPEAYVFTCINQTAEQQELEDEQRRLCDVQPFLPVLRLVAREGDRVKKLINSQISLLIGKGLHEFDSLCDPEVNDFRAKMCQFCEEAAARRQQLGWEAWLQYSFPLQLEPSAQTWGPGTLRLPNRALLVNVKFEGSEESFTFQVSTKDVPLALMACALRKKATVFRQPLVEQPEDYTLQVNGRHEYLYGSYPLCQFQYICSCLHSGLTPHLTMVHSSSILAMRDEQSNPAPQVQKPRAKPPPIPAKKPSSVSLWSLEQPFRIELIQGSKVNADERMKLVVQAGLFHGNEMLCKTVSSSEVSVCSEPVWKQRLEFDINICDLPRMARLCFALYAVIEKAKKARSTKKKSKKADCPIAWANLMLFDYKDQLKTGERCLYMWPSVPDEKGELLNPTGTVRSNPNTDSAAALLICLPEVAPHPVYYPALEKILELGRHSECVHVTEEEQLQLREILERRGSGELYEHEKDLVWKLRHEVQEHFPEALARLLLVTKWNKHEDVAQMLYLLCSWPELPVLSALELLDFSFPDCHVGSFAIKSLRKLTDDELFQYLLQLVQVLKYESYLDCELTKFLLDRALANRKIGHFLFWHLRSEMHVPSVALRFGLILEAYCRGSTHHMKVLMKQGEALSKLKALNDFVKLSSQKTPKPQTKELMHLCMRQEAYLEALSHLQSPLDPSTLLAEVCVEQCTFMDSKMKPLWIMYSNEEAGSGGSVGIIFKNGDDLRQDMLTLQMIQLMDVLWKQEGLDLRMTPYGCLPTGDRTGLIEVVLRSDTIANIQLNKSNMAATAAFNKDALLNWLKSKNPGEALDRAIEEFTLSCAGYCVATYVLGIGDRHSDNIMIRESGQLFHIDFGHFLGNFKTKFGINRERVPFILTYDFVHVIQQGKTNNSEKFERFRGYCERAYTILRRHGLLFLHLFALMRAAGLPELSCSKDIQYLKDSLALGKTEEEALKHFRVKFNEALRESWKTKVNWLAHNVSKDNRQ

[11] = Clearance in mouse plasma at 5 umol/kg, iv and 30 umol/kg, po; format: ADME, organism-based
Method in brief: (§6)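 […] mice were dosed at 5 µmol/kg i.v. and 30 µmol/kg p.o. Clearance is given in mL/min/kg and oral bioavailability in %.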

[12] = Fraction unbound in human plasma; format: ADME, cell-free; method in brief: as §5
[13] = target: T3, Phosphatidylinositol 4,5-bisphosphate 3-kinase catalytic subunit beta isoform (Homo sapiens, UniProt P42338); assay: Inhibition of human recombinant PI3Kbeta assessed as depletion of ATP substrate by Ultra Glo luciferase assay; method in brief: as §4
T3 sequence (P42338 whole entry, canonical isoform): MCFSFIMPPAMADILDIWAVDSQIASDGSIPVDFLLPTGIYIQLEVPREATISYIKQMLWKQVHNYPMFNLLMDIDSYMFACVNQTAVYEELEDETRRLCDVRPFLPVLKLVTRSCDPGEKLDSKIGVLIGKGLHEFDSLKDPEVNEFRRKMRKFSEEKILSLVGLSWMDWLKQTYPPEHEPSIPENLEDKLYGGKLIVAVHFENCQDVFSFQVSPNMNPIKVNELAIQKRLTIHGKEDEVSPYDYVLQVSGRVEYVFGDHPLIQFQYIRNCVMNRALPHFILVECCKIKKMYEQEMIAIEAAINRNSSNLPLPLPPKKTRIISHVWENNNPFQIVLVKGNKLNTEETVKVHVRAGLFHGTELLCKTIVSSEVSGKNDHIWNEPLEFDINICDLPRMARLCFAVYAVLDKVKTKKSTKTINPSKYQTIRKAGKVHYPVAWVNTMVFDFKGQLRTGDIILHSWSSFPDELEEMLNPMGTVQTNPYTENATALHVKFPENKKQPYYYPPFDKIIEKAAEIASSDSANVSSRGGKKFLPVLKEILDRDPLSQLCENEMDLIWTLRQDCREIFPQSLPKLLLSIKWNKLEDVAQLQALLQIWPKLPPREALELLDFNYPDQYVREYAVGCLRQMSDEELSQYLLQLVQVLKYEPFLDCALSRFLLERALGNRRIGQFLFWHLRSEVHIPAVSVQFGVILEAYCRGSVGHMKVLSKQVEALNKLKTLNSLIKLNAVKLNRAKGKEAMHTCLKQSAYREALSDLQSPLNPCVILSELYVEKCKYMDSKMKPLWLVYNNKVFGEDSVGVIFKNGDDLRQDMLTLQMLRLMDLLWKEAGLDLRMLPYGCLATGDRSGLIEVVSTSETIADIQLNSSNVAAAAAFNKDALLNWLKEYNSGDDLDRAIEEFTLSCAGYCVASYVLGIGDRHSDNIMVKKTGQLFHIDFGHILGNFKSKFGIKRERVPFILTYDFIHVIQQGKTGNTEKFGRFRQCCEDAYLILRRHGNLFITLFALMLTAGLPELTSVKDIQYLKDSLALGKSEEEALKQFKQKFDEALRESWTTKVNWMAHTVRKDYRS

[14] = Solubility of the compound in phosphate buffer at pH 7.4; format: physicochemical
Method in brief: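 Solubility was measured from solid material in phosphate buffer at pH 7.4.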

[15] = Total plasma concentration in SCID mouse xenografted with PTEN-null human PC3 cells at 100 mg/kg, po measured after 4 hrs; format: ADME, organism-based, PC-3; set-up: dose 100 mg/kg, route oral; method in brief: as §2
[16] = Intrinsic clearance in human hepatocytes measured per 10^6 cells; format: ADME, cell-based, Hepatocyte; settings: read-out: CLH
Method in brief: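 Intrinsic clearance was measured in human hepatocytes and is expressed in µL/min/10^6 cells.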

[17] = target: T3, Phosphatidylinositol 4,5-bisphosphate 3-kinase catalytic subunit beta isoform; assay: Inhibition of PI3Kbeta in human MAD-MB-468 cells assessed as inhibition of Ser473 Akt phosphorylation by cellular potency assay
[18] = Bioavailability in mouse plasma at 5 umol/kg, iv and 30 umol/kg, po; format: ADME, organism-based; method in brief: as §6
[19] = target: T1, Phosphatidylinositol 4,5-bisphosphate 3-kinase catalytic subunit alpha isoform; assay: Inhibition of human recombinant PI3Kalpha assessed as depletion of ATP substrate by Ultra Glo luciferase assay; method in brief: as §4
[20] = Buffer/octanol partition coefficient, log D of the compound at pH 7.4 by shake flask method; format: physicochemical
Method in brief: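 LogD at pH 7.4 was measured by shake-flask with a buffer/octanol volume ratio of 100:1.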

[21] = Half life in mouse plasma at 5 umol/kg, iv and 30 umol/kg, po; format: ADME, organism-based
[22] = Total plasma concentration in SCID mouse xenografted with PTEN-null human PC3 cells at 200 mg/kg, po measured after 4 hrs; format: ADME, organism-based, PC-3; set-up: dose 200 mg/kg, route oral; method in brief: as §2
[23] = Ratio of total plasma concentration in PTEN-null human PC3 cells xenografted in SCID mouse at 200 mg/kg, po single dose at 0.5 hrs to IC50 for PI3Kbeta in human […] cells; set-up: species or system PC-3; method in brief: as §1
[24] = Ratio of total plasma concentration in PTEN-null human PC3 cells xenografted in SCID mouse at 200 mg/kg, po single dose at 4 hrs to IC50 for PI3Kbeta in human […] cells; set-up: species or system PC-3; method in brief: as §1
[25] = Total plasma concentration in SCID mouse xenografted with PTEN-null human PC3 cells at 200 mg/kg, po measured after 30 mins; format: ADME, organism-based, PC-3; set-up: dose 200 mg/kg, route oral; method in brief: as §2
Mus musculus [26] = assay: Inhibition of Akt phosphorylation in SCID mouse xenografted with PTEN-null human PC3 cells at 200 mg/kg, po measured after 8 hrs; format: functional; settings: PC-3, 8 h; method in brief: as §3
Mus musculus [27] = assay: Inhibition of Akt phosphorylation in SCID mouse xenografted with PTEN-null human PC3 cells at 200 mg/kg, po measured after 30 mins; format: functional; settings: PC-3, 0.5 h; method in brief: as §3
[28] = Ratio of total plasma concentration in PTEN-null human PC3 cells xenografted in SCID mouse at 200 mg/kg, po single dose at 8 hrs to IC50 for PI3Kbeta in human […] cells; set-up: species or system PC-3; method in brief: as §1
[29] = Total plasma concentration in SCID mouse xenografted with PTEN-null human PC3 cells at 200 mg/kg, po measured after 8 hrs; format: ADME, organism-based, PC-3; set-up: dose 200 mg/kg, route oral; method in brief: as §2
Mus musculus [30] = assay: Inhibition of Akt phosphorylation in SCID mouse xenografted with PTEN-null human PC3 cells at 200 mg/kg, po measured after 4 hrs; format: functional; settings: PC-3, 4 h; method in brief: as §3

SMILES | Papp A→B [2] [×10⁻⁶ cm/s] | IC50 [5] [nM] | IC50 [6] [nM] | fraction unbound [8] | IC50 [10] [nM] | clearance [11] [mL/min/kg] | fraction unbound [12] | IC50 [13] [nM] | solubility [14] [µM] | hepatocyte CLint [16] [µL/min/1e6 cells] | IC50 [17] [nM] | bioavailability [18] [%] | IC50 [19] [nM] | logD [20] | also measured
CC(Nc1ccc(F)cc1)c1cc(C(=O)N(C)C)cn2c(=O)cc(N3CCOCC3)nc12 (single isomer, unassigned; (-)) | 34 | 13500 | 11600 | 0.12 | 230 | 45 | 0.21 | 37 | 130 (≈ 57.1 µg/mL) | 3 | 62 | 70 | 1300 | 2.3 | Ratio [1]: 140; concentration at 0.5 h [3]: 71 µM; inhibition in vivo at 100 mg/kg (Mus musculus [4]): 60%; Ratio IC50 (Homo sapiens): 190; Ratio [7]: 16; inhibition in vivo at 100 mg/kg (Mus musculus [9]): 85%; concentration at 4 h [15]: 8.1 µM; half-life [21]: 1.1 h
CC(Nc1ccc(F)c(F)c1)c1cc(C(=O)N(C)C)cn2c(=O)cc(N3CCOCC3)nc12 (single isomer, unassigned; (-)) | 44 | 3000 | 4700 | 0.087 | 45 | 74 | 0.14 | 7 | 20 (≈ 9.15 µg/mL) | 9 | 34 | 35 | 340 | 2.7 | concentration at 4 h [22]: 2.3 µM; Ratio [23]: 10; Ratio [24]: 5.9; concentration at 0.5 h [25]: 3.9 µM; inhibition in vivo at 200 mg/kg (Mus musculus [26]): 71%; inhibition in vivo at 200 mg/kg (Mus musculus [27]): 81%; Ratio [28]: 2.5; concentration at 8 h [29]: 0.3 µM; inhibition in vivo at 200 mg/kg (Mus musculus [30]): 81%
